Like-named read-outs stand apart in the source and are kept apart here.
Experiments:
[1] = Influence of oxidation; type: physicochemical; settings: H2O2 3%, 10% and 30%
Procedure, shortened: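 Test compound solutions (150 μg/mL) containing 3%, 10% or 30% H₂O₂ were incubated at 25 °C. Samples taken at 0, 2, 5, 10, 20 and 30 min were ice-quenched, diluted tenfold with methanol, filtered (0.22 µm) and quantified by isocratic C18 RP-HPLC (UV 396 nm). Rate constants were derived from plots of ln(Ct/C0) against time.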

[2] = type: physicochemical
Procedure, shortened: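 Test compound stock (0.75 mg/mL in N,N-dimethylformamide) was diluted to 150 μg/mL in phosphate buffers (pH 1.85–10.97, set at 25 °C). Solutions in glass tubes were held in a thermostat bath at 25, 37, 60, 80 or 100 °C. Aliquots were taken at 0–24 h, ice-quenched, diluted tenfold in methanol, filtered (0.22 µm) and run by C18 RP-HPLC (UV 396 nm). Half-life = ln2/k; activation parameters came from Arrhenius relationship.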

[3] = Influence of irradiation; type: physicochemical; settings: solution under indirect daylight at room temperature, after 15 min
Procedure, shortened: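 A 150 μg/mL test compound solution was exposed to daylight at 25 °C, alongside a light-shielded control. Content was measured by C18 RP-HPLC using acetonitrile–phosphate buffer (35:65, pH 6.5) at 1 mL/min, 30 °C, with UV detection at 396 nm.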

[4] = cited from earlier work

CC(/C=C1\SC(=S)N(CC(=O)O)C1=O)=C\c1ccccc1 [epalrestat, 5-[(1Z,2E)− 2-methyl-3-phenylpropenylidene]-4-oxo-2-thioxo-3-thiazolidie acetic acid]
stability under oxidation conditions [1]: extremely unstable | pH of maximum stability ([2]; 25 °C, pH 1.85 to 10.97): ~10.97 | half-life at 150 μg/mL ([2]; aqueous phosphate buffer, pH 1.85, half-time (t1/2), pH 1.85, 25 °C): 43.3 h | half-life at 150 μg/mL ([2]; aqueous phosphate buffer, pH 1.85, half-time (t1/2), pH 1.85, 37 °C): 33.6 h | half-life at 150 μg/mL ([2]; aqueous phosphate buffer, pH 1.85, half-time (t1/2), pH 1.85, 60 °C): 29.6 h | half-life at 150 μg/mL ([2]; aqueous phosphate buffer, pH 1.85, half-time (t1/2), pH 1.85, 80 °C): 24.6 h | half-life at 150 μg/mL ([2]; aqueous phosphate buffer, pH 1.85, half-time (t1/2), pH 1.85, 100 °C): 10.6 h | half-life at 150 μg/mL ([2]; aqueous phosphate buffer, pH 3.13, half-time (t1/2), pH 3.13, 25 °C): 43.6 h | half-life at 150 μg/mL ([2]; aqueous phosphate buffer, pH 3.13, half-time (t1/2), pH 3.13, 37 °C): 35.7 h | half-life at 150 μg/mL ([2]; aqueous phosphate buffer, pH 3.13, half-time (t1/2), pH 3.13, 60 °C): 33.6 h | half-life at 150 μg/mL ([2]; aqueous phosphate buffer, pH 3.13, half-time (t1/2), pH 3.13, 80 °C): 23.3 h | half-life at 150 μg/mL ([2]; aqueous phosphate buffer, pH 3.13, half-time (t1/2), pH 3.13, 100 °C): 11.1 h | half-life at 150 μg/mL ([2]; aqueous phosphate buffer, pH 5, half-time (t1/2), pH 5.00, 25 °C): 116 h | half-life at 150 μg/mL ([2]; aqueous phosphate buffer, pH 5, half-time (t1/2), pH 5.00, 37 °C): 60.3 h | half-life at 150 μg/mL ([2]; aqueous phosphate buffer, pH 5, half-time (t1/2), pH 5.00, 60 °C): 36.3 h | half-life at 150 μg/mL ([2]; aqueous phosphate buffer, pH 5, half-time (t1/2), pH 5.00, 80 °C): 22.9 h | half-life at 150 μg/mL ([2]; aqueous phosphate buffer, pH 5, half-time (t1/2), pH 5.00, 100 °C): 9.67 h | △H^‡ (enthalpy of activation) ([2]; pH 1.85): 2.806 kcal/mol | △S^‡ (entropy of activation) ([2]; pH 1.85): −647.95 J/K/mol | Rate constant (k) ([2]; pH 1.85, 25 °C): 0.0160 h⁻¹ | Rate constant (k) ([2]; pH 1.85, 37 °C): 0.0206 h⁻¹ | Rate constant (k) ([2]; pH 1.85, 60 °C): 0.0234 h⁻¹ | Rate constant (k) ([2]; pH 1.85, 80 °C): 0.0282 h⁻¹ | Rate constant (k) ([2]; pH 1.85, 100 °C): 0.0655 h⁻¹ | Ea (activation energy) ([2]; pH 1.85, Arrhenius plot 25–100 °C): 3.468 kcal/mol | △H^‡ (enthalpy of activation) ([2]; pH 3.13): 2.885 kcal/mol | △S^‡ (entropy of activation) ([2]; pH 3.13): −646.94 J/K/mol | Rate constant (k) ([2]; pH 3.13, 25 °C): 0.0159 h⁻¹ | Rate constant (k) ([2]; pH 3.13, 37 °C): 0.0194 h⁻¹ | Rate constant (k) ([2]; pH 3.13, 60 °C): 0.0206 h⁻¹ | Rate constant (k) ([2]; pH 3.13, 80 °C): 0.0297 h⁻¹ | Rate constant (k) ([2]; pH 3.13, 100 °C): 0.0627 h⁻¹ | Ea (activation energy) ([2]; pH 3.13, Arrhenius plot 25–100 °C): 3.549 kcal/mol | △H^‡ (enthalpy of activation) ([2]; pH 5.00): 6.03 kcal/mol | △S^‡ (entropy of activation) ([2]; pH 5.00): −607.24 J/K/mol | Rate constant (k) ([2]; pH 5.00, 25 °C): 0.0060 h⁻¹ | Rate constant (k) ([2]; pH 5.00, 37 °C): 0.0115 h⁻¹ | Rate constant (k) ([2]; pH 5.00, 60 °C): 0.0191 h⁻¹ | Rate constant (k) ([2]; pH 5.00, 80 °C): 0.0302 h⁻¹ | Rate constant (k) ([2]; pH 5.00, 100 °C): 0.0717 h⁻¹ | Ea (activation energy) ([2]; pH 5.00, Arrhenius plot 25–100 °C): 6.692 kcal/mol | △H^‡ (enthalpy of activation) ([2]; pH 7.10): 6.217 kcal/mol | △S^‡ (entropy of activation) ([2]; pH 7.10): −604.87 J/K/mol | Rate constant (k) ([2]; pH 7.10, 25 °C): 0.0043 h⁻¹ | Rate constant (k) ([2]; pH 7.10, 37 °C): 0.0153 h⁻¹ | Rate constant (k) ([2]; pH 7.10, 60 °C): 0.0195 h⁻¹ | Rate constant (k) ([2]; pH 7.10, 80 °C): 0.0280 h⁻¹ | Rate constant (k) ([2]; pH 7.10, 100 °C): 0.0695 h⁻¹ | Ea (activation energy) ([2]; pH 7.10, Arrhenius plot 25–100 °C): 6.879 kcal/mol | △H^‡ (enthalpy of activation) ([2]; pH 9.08): 7.012 kcal/mol | △S^‡ (entropy of activation) ([2]; pH 9.08): −594.83 J/K/mol | Rate constant (k) ([2]; pH 9.08, 25 °C): 0.0033 h⁻¹ | Rate constant (k) ([2]; pH 9.08, 37 °C): 0.0122 h⁻¹ | Rate constant (k) ([2]; pH 9.08, 60 °C): 0.0194 h⁻¹ | Rate constant (k) ([2]; pH 9.08, 80 °C): 0.0264 h⁻¹ | Rate constant (k) ([2]; pH 9.08, 100 °C): 0.0690 h⁻¹ | Ea (activation energy) ([2]; pH 9.08, Arrhenius plot 25–100 °C): 7.674 kcal/mol | △H^‡ (enthalpy of activation) ([2]; pH 10.97): 10.38 kcal/mol | △S^‡ (entropy of activation) ([2]; pH 10.97): −552.37 J/K/mol | Rate constant (k) ([2]; pH 10.97, 25 °C): 0.0016 h⁻¹ | shelf-life (t0.9) ([2]; pH 10.97, 25 °C): 65.88 | Rate constant (k) ([2]; pH 10.97, 37 °C): 0.0036 h⁻¹ | shelf-life (t0.9) ([2]; pH 10.97, 37 °C): 29.28 | Rate constant (k) ([2]; pH 10.97, 60 °C): 0.0140 h⁻¹ | shelf-life (t0.9) ([2]; pH 10.97, 60 °C): 7.53 | Rate constant (k) ([2]; pH 10.97, 80 °C): 0.0267 h⁻¹ | shelf-life (t0.9) ([2]; pH 10.97, 80 °C): 3.95 | Rate constant (k) ([2]; pH 10.97, 100 °C): 0.0724 h⁻¹ | shelf-life (t0.9) ([2]; pH 10.97, 100 °C): 1.46 | Ea (activation energy) ([2]; pH 10.97, Arrhenius plot 25–100 °C): 11.04 kcal/mol | half-life at 150 μg/mL ([2]; phosphate buffer, pH 7.1, half-time (t1/2), pH 7.10, 25 °C): 161 h | half-life at 150 μg/mL ([2]; phosphate buffer, pH 7.1, half-time (t1/2), pH 7.10, 37 °C): 45.3 h | half-life at 150 μg/mL ([2]; phosphate buffer, pH 7.1, half-time (t1/2), pH 7.10, 60 °C): 35.5 h | half-life at 150 μg/mL ([2]; phosphate buffer, pH 7.1, half-time (t1/2), pH 7.10, 80 °C): 24.8 h | half-life at 150 μg/mL ([2]; phosphate buffer, pH 7.1, half-time (t1/2), pH 7.10, 100 °C): 9.97 h | half-life at 150 μg/mL ([2]; phosphate buffer, pH 9.08, half-time (t1/2), pH 9.08, 25 °C): 210 h | half-life at 150 μg/mL ([2]; phosphate buffer, pH 9.08, half-time (t1/2), pH 9.08, 37 °C): 56.8 h | half-life at 150 μg/mL ([2]; phosphate buffer, pH 9.08, half-time (t1/2), pH 9.08, 60 °C): 35.7 h | half-life at 150 μg/mL ([2]; phosphate buffer, pH 9.08, half-time (t1/2), pH 9.08, 80 °C): 26.2 h | half-life at 150 μg/mL ([2]; phosphate buffer, pH 9.08, half-time (t1/2), pH 9.08, 100 °C): 10 h | half-life at 150 μg/mL ([2]; phosphate buffer, pH 10.97, half-time (t1/2), pH 10.97, 25 °C): 433 h | half-life at 150 μg/mL ([2]; phosphate buffer, pH 10.97, half-time (t1/2), pH 10.97, 37 °C): 192 h | half-life at 150 μg/mL ([2]; phosphate buffer, pH 10.97, half-time (t1/2), pH 10.97, 60 °C): 49.5 h | half-life at 150 μg/mL ([2]; phosphate buffer, pH 10.97, half-time (t1/2), pH 10.97, 80 °C): 26 h | half-life at 150 μg/mL ([2]; phosphate buffer, pH 10.97, half-time (t1/2), pH 10.97, 100 °C): 9.57 h | reaction order of degradation ([2]; plot of ln(Ct/C0) against time, all degradation conditions): first-order | content of epalrestat relative to that protected from light [3]: a third | behaviour of epalrestat powder on exposure to light [4]: gradually fades in color and decomposes on exposure to light
